According to ChEMBL document CHEMBL1148085, “Indole alkaloids from Peschiera laeta that enhance vinblastine-mediated cytotoxicity with multidrug-resistant cells” (1994):
≈ marks a conversion by molar mass, not a printed value. Calls of active or inactive are those of the source. The calls are words filed in the database; no cut-off is given here.

Legend:
[1] = test system: A-431; assay: Cytotoxicity against human A431 cells by SRB assay; assay type: functional; details: read-out: ED50 (the source's name)
Method in brief: (§1)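 Compounds in 10% DMSO added to cell suspension; 72 h at 37° in humidified 5% CO2. Cells fixed with cold trichloroacetic acid at 4° for 1 h, sulforhodamine B stained 30 min, dye solubilized in 10 mM Tris base, OD 515 nm. A zero-day control was subtracted. Survival is relative to solvent-treated cultures over various concentrations.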

[2] = test system: LNCaP; assay: Cytotoxicity against human LNCAP cells by SRB assay; assay type: functional; details: read-out: ED50 (the source's name); method in brief: as §1
[3] = test system: KB; assay: Cytotoxicity against human KB cells by SRB assay; assay type: functional; details: read-out: ED50 (the source's name); method in brief: as §1
[4] = test system: SK-MEL-2; assay: Cytotoxicity against human SK-MEL-2 cells by SRB assay; assay type: functional; details: read-out: ED50 (the source's name); method in brief: as §1
[5] = test system: Lu1; assay: Cytotoxicity against human Lu1 cells by SRB assay; assay type: functional; details: read-out: ED50 (the source's name); method in brief: as §1
[6] = test system: P388; assay: Cytotoxicity against mouse P388 cells after 48 hrs by SRB assay; assay type: functional; details: P388, 48 h, read-out: ED50 (the source's name)
Method in brief: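 P-388 cells at 10×10^4 cells/ml, exposed to compounds for 48 h at 37° in 5% CO2. Plates were centrifuged and supernatant removed, then cells fixed with 20% trichloroacetic acid at 4° for 1 h. Sulforhodamine B staining and OD read as for the adherent lines. Survival is relative to solvent controls.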

[7] = Cytotoxicity against human drug-resistant KBV1 cells by SRB assay in presence of vinblastine; assay type: functional; details: KB-V1, read-out: ED50 (the source's name)
Method in brief: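 Same SRB protocol (72 h, 37°, 5% CO2, TCA fix, OD 515 nm, zero-day subtraction). KB-V1 cells were exposed to various compound concentrations with vinblastine at 1 μg/ml in the medium. Survival is relative to solvent-treated controls.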

[8] = Cytotoxicity against human BC1 cells by SRB assay; assay type: functional; details: read-out: ED50 (the source's name); method in brief: as §1
[9] = test system: Col2; assay: Cytotoxicity against human Col2 cells by SRB assay; assay type: functional; details: read-out: ED50 (the source's name); method in brief: as §1
[10] = test system: HT; assay: Cytotoxicity against human HT cells by SRB assay; assay type: functional; details: read-out: ED50 (the source's name); method in brief: as §1
[11] = Cytotoxicity against human U373 cells by SRB assay; assay type: functional, U-373MG ATCC; details: U373 MG, read-out: ED50 (the source's name); method in brief: as §1
[12] = test system: ZR-75-1; assay: Cytotoxicity against human ZR-75-1 cells by SRB assay; assay type: functional; details: read-out: ED50 (the source's name); method in brief: as §1
[13] = Cytotoxicity against human drug-resistant KBV1 cells by SRB assay in absence of vinblastine; assay type: functional; details: KB-V1, read-out: ED50 (the source's name); method in brief: as §1
[14] = test system: KBV1; assay: Inhibition of ATP-dependent [3H]vinblastine binding to p-glycoprotein in multidrug-resistant human KBV1 cells; assay type: cell-based
Method in brief: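 Plasma membrane vesicles from KB-V1 cells (60 μg protein) as P-glycoprotein source. Incubated with […] [3H]vinblastine and various compound concentrations (from DMSO) for 20 min at room temperature. Terminated by filtration onto BSA-pretreated glass fiber filters.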

| SMILES | EC50 [1] | EC50 [2] | EC50 [3] | EC50 [4] | EC50 [5] | EC50 [6] | EC50 [7] | EC50 [8] | EC50 [9] | EC50 [10] | EC50 [11] | EC50 [12] | EC50 [13] | Activity [14] |
| --- | --- | --- | --- | --- | --- | --- | --- | --- | --- | --- | --- | --- | --- | --- |
| CC[C@]1(O)C[C@@H]2CN(CCc3c([nH]c4ccccc34)[C@@](C(=O)OC)(c3cc4c(cc3OC)N(C)[C@H]3[C@@](O)(C(=O)OC)[C@H](OC(C)=O)[C@]5(CC)C=CCN6CC[C@]43[C@@H]65)C2)C1 [VINBLASTINE] | 0.05 µg/mL (≈ 0.0617 µM) | 0.1 µg/mL (≈ 0.123 µM) | 0.002 µg/mL (≈ 0.00247 µM) | 0.01 µg/mL (≈ 0.0123 µM) | 0.02 µg/mL (≈ 0.0247 µM) | 0.02 µg/mL (≈ 0.0247 µM) | 0.5 µg/mL | 0.06 µg/mL (≈ 0.074 µM) | 0.01 µg/mL (≈ 0.0123 µM) | 0.02 µg/mL (≈ 0.0247 µM) | 1.1 µg/mL (≈ 1.36 µM) | 0.3 µg/mL (≈ 0.37 µM) | 2.6 µg/mL (≈ 3.21 µM) | – |
| CC[C@H]1C[C@@H]2CN3CCc4c([nH]c5ccccc45)[C@](C(=O)OC)(C2)[C@H]13 [CORONARIDINE] | 19.1 µg/mL (≈ 56.4 µM) | 10.7 µg/mL (≈ 31.6 µM) | 13.6 µg/mL (≈ 40.2 µM) | > 20 µg/mL | 10.9 µg/mL (≈ 32.2 µM) | 3.8 µg/mL (≈ 11.2 µM) | 1.9 µg/mL | 7.5 µg/mL (≈ 22.2 µM) | > 20 µg/mL | > 20 µg/mL | 12 µg/mL (≈ 35.5 µM) | > 20 µg/mL | 11.2 µg/mL (≈ 33.1 µM) | – |
| C/C=C1/CC2[C@H](C(=O)OC)C(NC)Cc3c([nH]c4ccccc34)[C@@H](c3cc4c(cc3OC)C3CCN5C[C@H]6C[C@H](CC)[C@H]5[C@@](C(=O)OC)(C6)C3N4)C[C@H]12 (some centres not stated) [VOACAMINE] | – | – | – | – | – | – | – | – | – | – | – | – | – | Active |
